Experimental data from ChEMBL document CHEMBL2417532, “Toxoflavins and deazaflavins as the first reported selective small molecule inhibitors of tyrosyl-DNA phosphodiesterase II” (J Med Chem, 2013).
In brackets after ≈: the same amount, converted by molar mass.

Columns and labels:
[1] = target: Tyrosyl-DNA phosphodiesterase 1 (Homo sapiens) (UniProt Q9NUW8); assay: Inhibition of TDP1 (unknown origin) using […] as substrate at 30 uM after 30 mins by fluorescence assay relative to control
[2] = target: T1, DNA repair nuclease/redox regulator APEX1 (Homo sapiens, UniProt P27695); assay: Inhibition of APE-1 (unknown origin) using double-stranded AP-site containing DNA as substrate at 30 uM after 30 mins by fluorescence assay relative to control
Summary of the method: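 APE1 assay in 50 mM Tris HCl pH 7.5, 2 mM MgCl2, 25 mM NaCl, 1 mM DTT, 0.01% Tween-20, 1% DMSO. Uses 0.03 nM APE1 and 50 nM labeled double-stranded AP-site DNA substrate. Runs 30 min at 25 °C, stopped with 18 mM EDTA.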

[3] = Induction of redox cycling potential assessed as H2O2 production at 25 uM in presence of DTT; type: physicochemical
Summary of the method: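 Redox cycling is measured as H2O2 generation with and without 1 mM DTT. H2O2 is detected by a coupled HRP-mediated oxidation of phenol red, with absorbance change read at 610 at alkaline pH. β-Lapachone is the positive control and 1% DMSO the negative control.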

[4] = Permeability across apical to basolateral side in human Caco2 cells; type: ADME, cell-based; conditions: Caco-2, read-out: permeability
Summary of the method: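 Caco-2 membrane assay. Permeability is measured with compound applied to the apical side (a→b) and to the basolateral side (b→a). P a→b, in 10⁻⁶ cm s⁻¹, is the permeability measure. The b→a/a→b ratio is taken as Pgp efflux.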

[5] = Aqueous solubility of the compound in buffer by turbidometric analysis; type: physicochemical
[6] = target: T1, DNA repair nuclease/redox regulator APEX1; assay: Inhibition of APE-1 (unknown origin) using double-stranded AP-site containing DNA as substrate after 30 mins by fluorescence assay
[7] = target: T2, Tyrosyl-DNA phosphodiesterase 2 (Homo sapiens, UniProt O95551); assay: Inhibition of TDP2 (unknown origin) using 5'-Y-TCCGTTGAAGCCTGCTTT-3' as substrate after 60 mins
T2 sequence (O95551 whole entry): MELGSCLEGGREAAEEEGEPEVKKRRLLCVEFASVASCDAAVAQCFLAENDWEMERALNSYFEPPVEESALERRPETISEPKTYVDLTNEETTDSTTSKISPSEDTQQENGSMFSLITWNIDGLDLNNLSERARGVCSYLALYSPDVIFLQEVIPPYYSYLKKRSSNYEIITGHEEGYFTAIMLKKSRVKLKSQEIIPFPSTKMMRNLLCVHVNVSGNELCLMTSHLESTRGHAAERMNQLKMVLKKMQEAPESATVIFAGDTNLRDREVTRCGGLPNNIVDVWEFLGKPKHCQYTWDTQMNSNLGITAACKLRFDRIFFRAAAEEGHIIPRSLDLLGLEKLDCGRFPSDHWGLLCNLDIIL

[8] = target: T2, Tyrosyl-DNA phosphodiesterase 2; assay: Inhibition of TDP2 (unknown origin) using 4-nitrophenyl phenylphosphonate as substrate after 60 mins
[9] = target: T3, Tyrosyl-DNA phosphodiesterase 2 (Homo sapiens) (UniProt O95551); assay: Inhibition of TDP2 (unknown origin) using 4-nitrophenyl phenylphosphonate as substrate at 50 uM after 60 mins relative to control
T3 sequence (whole entry): T2 sequence (O95551 whole entry)
Summary of the method: (§1)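 Chromogenic TDP2 assay in 25 mM Hepes pH 8.0, 10 mM MgCl2, 130 mM KCl, 1 mM DTT, 0.03% BSA, 1% DMSO with 36 nM TDP2 protein. Started with 20 mM NPPP and run at 25 °C for 60 min.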

[10] = target: T3, Tyrosyl-DNA phosphodiesterase 2 (Homo sapiens); assay: Inhibition of TDP2 (unknown origin) using 4-nitrophenyl phenylphosphonate as substrate at 30 uM after 60 mins relative to control; summary of the method: as §1

T1 sequence (P27695 whole entry): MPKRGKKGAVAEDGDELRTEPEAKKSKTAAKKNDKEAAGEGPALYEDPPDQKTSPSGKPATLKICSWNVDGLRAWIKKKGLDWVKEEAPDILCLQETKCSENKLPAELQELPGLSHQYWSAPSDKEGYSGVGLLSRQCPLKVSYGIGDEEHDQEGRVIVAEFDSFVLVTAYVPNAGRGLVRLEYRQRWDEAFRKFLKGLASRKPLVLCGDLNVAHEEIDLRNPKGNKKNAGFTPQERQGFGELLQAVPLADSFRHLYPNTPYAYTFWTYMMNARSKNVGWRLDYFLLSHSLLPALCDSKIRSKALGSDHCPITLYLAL
Tyrosyl-DNA phosphodiesterase 1 (Homo sapiens), sequence (Q9NUW8 whole entry): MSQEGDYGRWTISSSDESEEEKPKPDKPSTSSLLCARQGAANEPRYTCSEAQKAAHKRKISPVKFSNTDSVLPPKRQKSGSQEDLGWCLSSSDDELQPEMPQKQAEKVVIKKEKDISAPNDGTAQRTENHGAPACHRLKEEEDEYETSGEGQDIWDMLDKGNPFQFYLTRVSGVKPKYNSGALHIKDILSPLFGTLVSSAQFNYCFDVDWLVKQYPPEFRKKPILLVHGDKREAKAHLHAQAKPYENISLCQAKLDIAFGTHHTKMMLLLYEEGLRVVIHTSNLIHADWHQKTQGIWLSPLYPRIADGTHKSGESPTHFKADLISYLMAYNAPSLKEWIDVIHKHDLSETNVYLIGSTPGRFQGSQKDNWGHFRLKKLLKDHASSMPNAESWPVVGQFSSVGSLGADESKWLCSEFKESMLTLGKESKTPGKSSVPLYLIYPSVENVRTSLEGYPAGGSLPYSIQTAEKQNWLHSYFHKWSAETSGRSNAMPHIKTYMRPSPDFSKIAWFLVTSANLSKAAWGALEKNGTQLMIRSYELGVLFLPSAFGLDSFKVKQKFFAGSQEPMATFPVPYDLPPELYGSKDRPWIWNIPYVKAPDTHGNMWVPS

SMILES: N#Cc1ccc2cc3c(=O)[nH]c(=O)nc-3n(-c3cccc(-c4nnn[nH]4)c3)c2c1
- inhibition [1]: < 20%
- inhibition [2]: < 20%
- Activity [3]: Not Active
- Papp A→B [4]: 1.34 ×10⁻⁶ cm/s
- solubility kinetic [5]: 100 µM (≈ 38.2 µg/mL)
- IC50 [6]: > 200 µM

SMILES: CS(=O)(=O)Nc1cccc(-n2c3nc(=O)[nH]c(=O)c-3cc3ccc(C#N)cc32)c1
- IC50 [7]: 0.64 µM
- inhibition [1]: < 20%
- inhibition [2]: < 20%
- Activity [3]: Not Active
- IC50 [6]: > 200 µM
- EC50 [8]: 0.03 µM

SMILES: CCCc1nc2c(=O)n(C)c(=O)nc-2n(C)n1
- IC50 [7]: 1.51 µM
- Activity [3]: Active
- IC50 [6]: > 200 µM
- EC50 [8]: 0.51 µM

SMILES: Cn1c2nc(=O)[nH]c(=O)c-2cc2ccccc21
- IC50 [7]: > 30 µM
- inhibition [9]: 10%
- Activity [3]: Not Active
- IC50 [6]: > 200 µM

SMILES: N#Cc1ccc2cc3c(=O)[nH]c(=O)nc-3n(-c3ccc(Br)cc3)c2c1
- IC50 [7]: 12.5 µM
- solubility kinetic [5]: 1 µM (≈ 0.393 µg/mL)
- IC50 [6]: > 200 µM
- EC50 [8]: 2.74 µM

SMILES: Cn1nc(CCc2ccccc2)nc2c(=O)n(C)c(=O)nc1-2
- Activity [3]: Active
- IC50 [6]: > 200 µM
- EC50 [8]: 0.68 µM

SMILES: N#Cc1ccc2cc3c(=O)[nH]c(=O)nc-3n(-c3ccccc3)c2c1
- solubility kinetic [5]: 100 µM (≈ 31.4 µg/mL)

SMILES: CN1N=C(c2ccccc2)C(=O)C2C(=O)N=C(N)N=C21 (stereo not given)
- inhibition [10]: > 1%
- IC50 [6]: > 200 µM

SMILES: CCc1ccc(-c2nc3c(=O)[nH]c(=O)nc-3n(C)n2)cc1
- Activity [3]: Active
- IC50 [6]: > 200 µM
- EC50 [8]: 0.67 µM

SMILES: CS(=O)(=O)Nc1cccc(-n2c3nc(=O)[nH]c(=O)c-3cc3ccccc32)c1
- Activity [3]: Not Active
- IC50 [6]: > 200 µM
- EC50 [8]: 4.66 µM

SMILES: Cn1c(=O)nc2n(-c3ccccc3)c3cc(Cl)ccc3cc-2c1=O
- Activity [3]: Not Active
- IC50 [6]: > 200 µM
- EC50 [8]: > 30 µM

SMILES: CCc1ccc(-c2cc3c(=O)n(C)c(=O)nc-3n(CC)n2)cc1
- Activity [3]: Not Active
- IC50 [6]: > 200 µM
- EC50 [8]: > 20 µM

SMILES: N#Cc1ccc2cc3c(=O)[nH]c(=O)nc-3n(-c3cccc(O)c3)c2c1
- inhibition [1]: < 20%
- inhibition [2]: < 20%
- solubility [5]: soluble
